Data from ChEMBL document CHEMBL1122836, “Angiotensin converting enzyme inhibitors: structure-activity profile of 1-benzazepin-2-one derivatives” (J Med Chem, 1985).

Tests used:
[1] = target: Angiotensin-converting enzyme (Homo sapiens, UniProt P12821); test: (§1) In vitro inhibitory activity against Angiotensin I converting enzyme
Canis familiaris [2] = test: In vivo inhibitory activity against Angiotensin I pressor response in normotensive dog after peroral administration, ecperiment 2; type: functional; conditions: Canis lupus familiaris, po; read-out: ID50 (the source's name)
Rattus norvegicus [3] = test: In vivo inhibitory activity against Angiotensin I pressor response in normotensive rats after peroral administration; type: functional; conditions: po, read-out: ID50 (the source's name)
Rattus norvegicus [4] = test: In vivo inhibitory activity against Angiotensin I pressor response in normotensive rats by peroral administration, experiment 2; type: functional; conditions: po, read-out: ID50 (the source's name)
Rattus norvegicus [5] = test: Maximal changes in blood pressure recorded during the 4 day test period in spontaneous hypertensive rats, at 3 mg/kg peroral dose; type: functional; conditions: route oral
In short: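 Spontaneously hypertensive rats dosed orally with test compound. Blood pressure was recorded over a 4-day test period. The value is the maximal change in blood pressure seen in that period, given in mm with the oral dose (mg/kg) in brackets.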

Canis familiaris [6] = test: In vivo inhibitory activity against Angiotensin I pressor response in normotensive dog after peroral administration, experiment 1; type: functional; conditions: Canis lupus familiaris, po; read-out: ID50 (the source's name)
Rattus norvegicus [7] = test: Maximal changes in blood pressure recorded during the 4 day test period in spontaneous hypertensive rats, at 1 mg/kg peroral dose; type: functional; conditions: route oral
[8] = target: T1, Angiotensin-converting enzyme (Rattus norvegicus, UniProt P47820); test: as §1
T1 sequence (P47820 whole entry): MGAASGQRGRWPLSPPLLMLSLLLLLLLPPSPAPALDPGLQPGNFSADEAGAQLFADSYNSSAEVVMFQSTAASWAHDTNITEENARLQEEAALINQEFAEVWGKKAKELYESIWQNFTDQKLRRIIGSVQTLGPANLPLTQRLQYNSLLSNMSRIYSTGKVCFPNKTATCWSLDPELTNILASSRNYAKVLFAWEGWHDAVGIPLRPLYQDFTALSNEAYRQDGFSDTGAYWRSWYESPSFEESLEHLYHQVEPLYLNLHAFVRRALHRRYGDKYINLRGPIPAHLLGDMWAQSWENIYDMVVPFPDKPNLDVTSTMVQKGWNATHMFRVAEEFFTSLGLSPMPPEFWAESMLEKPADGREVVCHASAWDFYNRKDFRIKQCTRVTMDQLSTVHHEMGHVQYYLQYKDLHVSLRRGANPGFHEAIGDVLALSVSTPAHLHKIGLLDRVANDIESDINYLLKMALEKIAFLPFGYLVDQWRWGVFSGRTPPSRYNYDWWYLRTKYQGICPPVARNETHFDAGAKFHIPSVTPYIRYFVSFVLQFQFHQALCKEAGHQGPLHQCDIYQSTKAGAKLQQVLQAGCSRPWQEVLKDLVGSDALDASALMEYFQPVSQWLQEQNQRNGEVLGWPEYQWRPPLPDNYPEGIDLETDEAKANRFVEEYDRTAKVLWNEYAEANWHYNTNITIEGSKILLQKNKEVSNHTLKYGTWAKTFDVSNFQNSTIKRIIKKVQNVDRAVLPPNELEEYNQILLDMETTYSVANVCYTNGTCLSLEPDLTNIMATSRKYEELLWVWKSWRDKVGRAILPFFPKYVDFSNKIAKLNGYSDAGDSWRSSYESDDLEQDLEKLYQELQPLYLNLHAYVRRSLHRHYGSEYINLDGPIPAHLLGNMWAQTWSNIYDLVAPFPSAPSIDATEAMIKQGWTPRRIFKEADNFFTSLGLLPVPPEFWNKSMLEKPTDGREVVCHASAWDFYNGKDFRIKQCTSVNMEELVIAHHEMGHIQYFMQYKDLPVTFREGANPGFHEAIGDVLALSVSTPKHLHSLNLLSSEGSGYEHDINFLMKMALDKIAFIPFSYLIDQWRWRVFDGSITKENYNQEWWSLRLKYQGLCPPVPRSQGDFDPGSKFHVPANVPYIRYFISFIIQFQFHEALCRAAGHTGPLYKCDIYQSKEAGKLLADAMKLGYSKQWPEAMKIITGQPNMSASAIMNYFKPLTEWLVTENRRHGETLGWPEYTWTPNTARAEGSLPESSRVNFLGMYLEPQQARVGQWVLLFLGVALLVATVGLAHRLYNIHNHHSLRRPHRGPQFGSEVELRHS

Rattus norvegicus [9] = test: Maximal changes in blood pressure recorded during the 4 day test period in spontaneous hypertensive rats, at 30 mg/kg peroral dose; type: functional; conditions: route oral
In short: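 Spontaneously hypertensive rats dosed orally and blood pressure recorded over a 4-day test period. Readout is the maximal change in blood pressure (mm) with the oral dose noted; pressure also followed at 24 h after dosing.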

Canis familiaris [10] = test: In vivo inhibitory activity against Angiotensin I pressor response in normotensive dog after peroral administration; type: functional; conditions: Canis lupus familiaris, po; read-out: ID50 (the source's name)

Angiotensin-converting enzyme (Homo sapiens, UniProt P12821), sequence (P12821 whole entry): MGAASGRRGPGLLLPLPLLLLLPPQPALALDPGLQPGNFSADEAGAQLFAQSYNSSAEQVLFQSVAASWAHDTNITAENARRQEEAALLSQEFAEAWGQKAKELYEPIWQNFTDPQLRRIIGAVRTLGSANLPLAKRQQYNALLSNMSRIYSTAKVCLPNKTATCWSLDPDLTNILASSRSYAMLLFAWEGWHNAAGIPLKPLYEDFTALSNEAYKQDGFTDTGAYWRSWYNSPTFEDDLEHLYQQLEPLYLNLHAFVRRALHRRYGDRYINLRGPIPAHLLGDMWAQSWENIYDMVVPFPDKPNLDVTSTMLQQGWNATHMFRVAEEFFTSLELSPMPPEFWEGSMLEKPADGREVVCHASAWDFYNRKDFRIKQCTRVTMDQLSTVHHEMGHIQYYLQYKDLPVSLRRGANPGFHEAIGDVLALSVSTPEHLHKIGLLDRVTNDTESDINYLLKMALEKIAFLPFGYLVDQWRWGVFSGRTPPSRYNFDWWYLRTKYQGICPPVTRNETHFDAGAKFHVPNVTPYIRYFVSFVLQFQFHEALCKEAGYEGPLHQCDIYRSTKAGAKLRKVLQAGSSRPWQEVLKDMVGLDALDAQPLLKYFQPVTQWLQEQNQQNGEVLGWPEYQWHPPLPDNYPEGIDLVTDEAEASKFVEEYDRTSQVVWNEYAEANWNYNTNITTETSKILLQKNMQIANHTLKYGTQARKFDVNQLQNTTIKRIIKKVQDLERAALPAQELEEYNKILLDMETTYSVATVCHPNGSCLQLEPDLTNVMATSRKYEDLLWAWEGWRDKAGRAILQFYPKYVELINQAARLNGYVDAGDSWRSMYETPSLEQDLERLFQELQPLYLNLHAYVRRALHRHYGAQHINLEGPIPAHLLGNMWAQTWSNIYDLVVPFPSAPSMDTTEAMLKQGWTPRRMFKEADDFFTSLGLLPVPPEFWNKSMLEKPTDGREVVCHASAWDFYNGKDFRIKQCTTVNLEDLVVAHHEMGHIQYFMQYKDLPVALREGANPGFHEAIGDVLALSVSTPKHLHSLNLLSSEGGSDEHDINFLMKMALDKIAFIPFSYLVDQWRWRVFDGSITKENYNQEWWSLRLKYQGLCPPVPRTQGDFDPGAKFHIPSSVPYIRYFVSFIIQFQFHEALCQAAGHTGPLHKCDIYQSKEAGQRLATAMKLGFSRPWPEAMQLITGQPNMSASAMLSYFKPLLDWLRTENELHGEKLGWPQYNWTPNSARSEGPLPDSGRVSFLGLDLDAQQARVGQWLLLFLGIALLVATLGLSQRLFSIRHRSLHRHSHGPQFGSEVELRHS

IC50 [1] [nM]	Structure (SMILES)	other results
2.9	O=C(O)CN1C(=O)[C@@H](N[C@@H](CSCc2ccccc2)C(=O)O)CCc2ccccc21	
15	CCOC(=O)[C@H](CCCCNC(=O)OCc1ccccc1)N[C@H]1CCc2ccccc2N(CC(=O)O)C1=O	
1000	COC(=O)[C@H](CC(C)C)N[C@H]1CCc2ccccc2N(CC(=O)O)C1=O	
8.5	O=C(O)CN1C(=O)[C@@H](N[C@@H](Cc2ccccc2)C(=O)O)CCc2ccccc21	
540	CCOC(=O)[C@H](Cc1c[nH]c2ccccc12)N[C@H]1CCc2ccccc2N(CC(=O)O)C1=O	
4	O=C(O)CN1C(=O)[C@@H](N[C@@H](CSc2ccccc2)C(=O)O)CCc2ccccc21	
4	CC(C)(C)OC(=O)NCCCC[C@H](N[C@H]1CCc2ccccc2N(CC(=O)O)C1=O)C(=O)O	
2600	CCCC[C@H](N[C@H]1CCc2ccccc2N(CC(=O)O)C1=O)C(=O)OCC	
45	CC(C)C[C@H](N[C@H]1CCc2ccccc2N(CC(=O)O)C1=O)C(=O)O	
6.5	CSCC[C@H](N[C@H]1CCc2ccccc2N(CC(=O)O)C1=O)C(=O)O	
40	CCOC(=O)[C@H](CCCCN)N[C@H]1CCc2ccccc2N(CC(=O)O)C1=O	
5	CCCC[C@H](N[C@H]1CCc2ccccc2N(CC(=O)O)C1=O)C(=O)O	
10	O=C(O)CN1C(=O)[C@@H](N[C@@H](COCc2ccccc2)C(=O)O)CCc2ccccc21	
7	O=C(O)CN1C(=O)[C@@H](N[C@@H](CSCCc2ccccc2)C(=O)O)CCc2ccccc21	
13	O=C(O)CN1C(=O)[C@@H](N[C@@H](CCCCNC(=O)OCc2ccccc2)C(=O)O)CCc2ccccc21	
13	O=C(O)CN1C(=O)[C@@H](N[C@@H](Cc2c[nH]c3ccccc23)C(=O)O)CCc2ccccc21	
6	CCC[C@H](N[C@H]1CCc2ccccc2N(CC(=O)O)C1=O)C(=O)O	
	CCOC(=O)[C@H](CCc1ccccc1)N[C@@H](C)C(=O)N1CCC[C@H]1C(=O)O	ED50 (Canis familiaris [2]): 0.096 mg/kg; ED50 (Rattus norvegicus [3]): 0.14 mg/kg; ED50 (Rattus norvegicus [4]): 0.28 mg/kg; Delta blood pressure (Rattus norvegicus [5]): -54 mmHg; ED50 (Canis familiaris [6]): 0.15 mg/kg; Delta blood pressure (Rattus norvegicus [7]): -35 mmHg
	CCOC(=O)[C@H](CCc1ccccc1)N[C@H]1CCc2ccccc2N(CC(=O)O)C1=O [BENAZEPRIL]	ED50 (Rattus norvegicus [3]): 0.1 mg/kg; Delta blood pressure (Rattus norvegicus [5]): 50 mmHg; IC50 [8]: 1.7 nM
7	NCCCC[C@H](N[C@H]1CCc2ccccc2N(CC(=O)O)C1=O)C(=O)O [LIBENZAPRIL]	Delta blood pressure (Rattus norvegicus [9]): -69 mmHg; ED50 (Rattus norvegicus [3]): 1.7 mg/kg; ED50 (Canis familiaris [10]): 0.07 mg/kg
